Measurements collected from several papers.
Protocols differ between the studies behind these lines. Converted amounts (≈) assume the structure as drawn.
Organism: Klebsiella pneumoniae
Read-out: microbial growth

SMILES	assay	system	MIC [µg/mL]
COC(=O)c1cc(-c2ccc(OC)c(NC(=O)Nc3ccc(Cl)c(Cl)c3)c2)on1	broth dilution	BAA1705	> 64
CCCCCCC#Cc1cncc(-c2nnc(Sc3ccc([N+](=O)[O-])cc3[N+](=O)[O-])n2C)c1			≥ 20
CN[C@@H]1[C@H](O)[C@H](NC)[C@H]2O[C@@]3(O)C(=O)C[C@@H](C)O[C@H]3O[C@@H]2[C@H]1O	broth dilution	ATCC33495	> 200
Fc1c(F)c(F)c(F)c(F)c1F		ATCC13883	> 250
CCCCCCC#Cc1cncc(-c2nnc(SCc3cc([N+](=O)[O-])cc([N+](=O)[O-])c3)n2C)c1			≥ 20
COC(=O)c1cc(-c2cccc(NC(=O)Nc3ccccc3C)c2)on1	broth dilution	BAA1705	> 64
Fc1c(F)c(F)c(-c2c(F)c(F)c(F)c(F)c2F)c(F)c1F		ATCC13883	> 250
COC(=O)c1cc(-c2cccc(NC(=O)Nc3cccc(C#N)c3)c2)on1	broth dilution	BAA1705	> 64
Cc1c(NN=C(C#N)C2=NC(=O)CS2)c(=O)n(-c2ccccc2)n1C	broth dilution		0.98 (≈ 2.77 µM)
CCCCCCCCCC(=O)N[C@@H](Cc1c[nH]c2ccccc12)C(=O)N[C@H](CC(N)=O)C(=O)N[C@@H](CC(=O)O)C(=O)N[C@@H]1C(=O)NCC(=O)N[C@@H](CCCN)C(=O)N[C@@H](CC(=O)O)C(=O)N[C@H](C)C(=O)N[C@@H](CC(=O)O)C(=O)NCC(=O)N[C@H](CO)C(=O)N[C@@H]([C@H](C)CC(=O)O)C(=O)N[C@@H](CC(=O)c2ccccc2N)C(=O)O[C@@H]1C	broth dilution	ATCC10031	> 64
